Assay outcomes as filed in PubChem BioAssay.
PERK inh – inhibitors of human PERK kinase | CHO PERK-DD fusion, SEAP luminescence translation reporter | inhibition, % at 5.6 µM | hit rate 0.17% among 220,000 | AID 1416;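 active means inhibition above the mean inhibition of all tested compounds plus 3 SD, set separately per screening campaign, cut at about 2.9% in these data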;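 further: PERK kinase domain activated by AP20187 dimerizer at 100 nM; 0% = DMSO with dimerizer and 100% = rapamycin at 8.4 µM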
Target sequence (Q9NZJ5 whole entry, looked up, the tested form may be a part): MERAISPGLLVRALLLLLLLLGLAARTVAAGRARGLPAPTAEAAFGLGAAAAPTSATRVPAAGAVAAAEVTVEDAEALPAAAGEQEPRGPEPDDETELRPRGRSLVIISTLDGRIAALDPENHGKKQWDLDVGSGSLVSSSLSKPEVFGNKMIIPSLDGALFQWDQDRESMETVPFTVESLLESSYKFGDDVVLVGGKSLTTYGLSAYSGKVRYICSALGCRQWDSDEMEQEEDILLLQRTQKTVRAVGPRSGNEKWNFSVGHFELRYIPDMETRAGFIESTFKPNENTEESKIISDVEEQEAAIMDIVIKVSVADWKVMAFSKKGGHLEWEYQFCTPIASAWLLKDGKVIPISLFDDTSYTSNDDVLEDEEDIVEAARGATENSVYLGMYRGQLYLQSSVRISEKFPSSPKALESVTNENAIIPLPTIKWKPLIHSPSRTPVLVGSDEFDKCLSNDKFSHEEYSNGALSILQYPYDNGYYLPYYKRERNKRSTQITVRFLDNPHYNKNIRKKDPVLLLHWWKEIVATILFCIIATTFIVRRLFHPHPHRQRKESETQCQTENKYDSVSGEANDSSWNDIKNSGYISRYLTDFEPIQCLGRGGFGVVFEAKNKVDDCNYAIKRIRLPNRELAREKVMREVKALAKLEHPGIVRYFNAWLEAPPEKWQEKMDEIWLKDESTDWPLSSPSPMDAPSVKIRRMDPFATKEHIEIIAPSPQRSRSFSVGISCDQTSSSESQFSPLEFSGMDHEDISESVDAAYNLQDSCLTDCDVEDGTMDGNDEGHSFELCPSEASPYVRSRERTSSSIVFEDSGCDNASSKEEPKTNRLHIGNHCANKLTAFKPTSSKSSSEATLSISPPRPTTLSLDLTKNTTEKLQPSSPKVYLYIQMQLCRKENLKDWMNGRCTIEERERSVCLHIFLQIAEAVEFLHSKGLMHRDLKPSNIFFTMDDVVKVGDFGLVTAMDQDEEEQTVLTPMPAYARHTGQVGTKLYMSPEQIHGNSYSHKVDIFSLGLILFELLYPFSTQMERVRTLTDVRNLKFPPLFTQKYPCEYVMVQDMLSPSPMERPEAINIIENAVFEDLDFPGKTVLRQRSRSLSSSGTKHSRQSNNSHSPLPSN
Insulin prom up – MIN6 insulin promoter up-regulation; z-score at 5 µM; hit rate 0.3% among 190,000; MIN6 insulin promoter-GFP reporter, high-content imaging; active compounds read high;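 active means z-score above 3 at 5 µM with at least 500 cells counted in the well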
Insulin prom inh – TRM-6 insulin promoter activity inhibition. TRM-6 cells (human fetal islet line), insulin promoter-eGFP reporter, imaging; reporter expression induced with tamoxifen. inhibition, % at 2 µM. hit rate 0.9% among 130,000. AID 1273;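 active means inhibition above the mean plus 3 SD, with well images judged a real hit on visual review, cut at about 60% in these data, passing the limit was not always enough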
Autophagy HCS – modulators of autophagy; MEF GFP-LC3 puncta imaging; test concentration mostly 10 µM; calls only at 10 µM (by protocol); hit rate 0.98% among 190,000; AID 463193;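 active means percentage of spot-positive cells more than 3 SD above its plate mean, without a fluorescence outlier flag or 80% toxicity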;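 further: spot-positive cell cutoff set from DMSO-treated cells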
Dynein transport – dynein cargo transport inhibition. z-score, hits read low. 3617.4 mouse cells, GR-EGFP nuclear translocation imaging; test concentration mostly 20 µM; stimulated with dexamethasone, 1 µM; active compounds read low. AID 1381. hit rate 0.47% among 220,000;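 active means plate z-score of nuclear minus cytoplasmic receptor signal below a set negative limit, without overly bright fluorescence or cell loss, cut at about -3.5 in these data, passing the limit was not always enough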;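 further: z-score of nuclear minus cytoplasmic ring GR-EGFP intensity difference per well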
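Schedule: 48 h induction, then 1 h compound, then 30 min agonist, 37 °C. Buffer or medium: tetracycline-free induction medium containing charcoal-stripped FBS. Reagent: 1.0 µM final dexamethasone stimulus. Evaluation: nuclear versus cytoplasmic GR-EGFP signal, averaged per well. Signal: high-content fluorescence imaging after fixation.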
Numbers without * were called inactive. An excerpt weighted towards active compounds, which were near 2.1% of everything screened.

How did CN(Cc1nc2ccccc2n1C)S(=O)(=O)c1ccc(F)cc1 do in these assays?
PERK inh: -1.1; Insulin prom up: -0.34; Insulin prom inh: 93.3*; Autophagy HCS: inactive; Dynein transport: -0.0971

What do the screens show for `CCCCNC(=O)c1cc2c(-c3ccc(Cl)cc3)nn(C)c2s1`?
PERK inh: 0.2; Insulin prom up: -0.15; Autophagy HCS: inactive; Dynein transport: 0.147

What do the screens show for `O=C(N/N=C/c1ccncc1)c1ccccc1`?
PERK inh: 3.6*; Insulin prom up: 0.42; Insulin prom inh: 29.0; Autophagy HCS: inactive; Dynein transport: 0.0499

How did O=[N+]([O-])c1ccccc1Nc1c2ccccc2nc2ccccc12 do in these assays?
PERK inh: 0.7; Insulin prom up: -0.11; Autophagy HCS: inactive; Dynein transport: 1.25

How did COc1ccc(S(=O)(=O)NCC2CCCN(C(=O)c3sccc3C)C2)cc1 (stereo not given) do in these assays?
PERK inh: -1.0; Insulin prom up: -0.42; Autophagy HCS: active; Dynein transport: -0.878

What do the screens show for `CCN(CC)c1ccc(/C=C/C(=O)c2cccnc2)cc1`?
PERK inh: 0.4; Insulin prom up: 1.34; Insulin prom inh: 41.5; Autophagy HCS: inactive; Dynein transport: 0.484

Results for COc1cccc(/C=N/NC(=S)Nc2cccnc2)c1 ?
PERK inh: 0.1; Insulin prom up: -0.4; Insulin prom inh: 10.5; Autophagy HCS: active; Dynein transport: 0.25

What do the screens show for `CCN(CC)S(=O)(=O)c1ccc(NC(=O)c2cc(C(=O)OC)cc([N+](=O)[O-])c2)cc1`?
PERK inh: 0.1; Insulin prom up: 1.02; Insulin prom inh: 70.6*; Autophagy HCS: inactive; Dynein transport: 0.858

What do the screens show for `O=C(NCc1ccco1)c1ccc(C(F)(F)F)cc1`?
PERK inh: 0.2; Insulin prom up: -0.09; Insulin prom inh: 77.8*; Autophagy HCS: inactive; Dynein transport: -0.196

What do the screens show for `COC(=O)c1sc2cc([N+](=O)[O-])cc(SCC(C)C)c2c1N`?
PERK inh: 1.5; Insulin prom up: inconclusive; Insulin prom inh: inactive; Autophagy HCS: active; Dynein transport: -0.53

Results for CS(=O)(=O)NCCCNc1c(Cl)cccc1[N+](=O)[O-] ?
PERK inh: 1.1; Insulin prom up: 0.36; Insulin prom inh: 74.1*; Autophagy HCS: inactive; Dynein transport: 1.3

What do the screens show for `CNC(=S)c1cc(C(C)(C)C)c(O)c(C(C)(C)C)c1`?
PERK inh: 0.5; Insulin prom up: -0.72; Dynein transport: -0.128

How did C=CCNC(=S)Nc1sc2c(c1C(=O)OCC)CC(C(C)C)OC2 (stereo not given) do in these assays?
PERK inh: -0.7; Insulin prom up: 0.08; Insulin prom inh: 22.9; Autophagy HCS: inactive; Dynein transport: 0.663

What do the screens show for `Cc1cc(C)c2ccc3c(C)c(C)nc3c2[nH]1`?
PERK inh: 0.2; Insulin prom up: -0.77; Autophagy HCS: active; Dynein transport: -0.401

Results for O=C1c2ccccc2C(=O)N1c1cccc(-c2nc3ccccc3o2)c1 ?
PERK inh: 1.1; Insulin prom up: -0.37; Insulin prom inh: 40.3; Autophagy HCS: inactive; Dynein transport: -0.354

How did CC(=O)NC1=NN(C(C)=O)C(c2ccc(C)cc2)S1 (stereo not given) do in these assays?
PERK inh: 1.4; Insulin prom up: 0.12; Autophagy HCS: inactive; Dynein transport: -0.729

Results for CC1=NOC(=O)/C1=C/c1ccc(-c2ccc(Cl)cc2)o1 ?
PERK inh: 0.4; Insulin prom inh: 10.0; Autophagy HCS: inactive; Dynein transport: -0.957

Results for CCN(CCNC(=O)C1CCN(Cc2nc(-c3ccc(Cl)cc3)oc2C)CC1)c1ccccc1 ?
PERK inh: -2.3; Insulin prom up: -0.78; Autophagy HCS: active; Dynein transport: 3.97

What do the screens show for `CCNS(=O)(=O)c1ccc(CCC(=O)NCc2ccc(C)cc2)cc1`?
PERK inh: 0.1; Insulin prom up: -0.28; Autophagy HCS: active; Dynein transport: -0.309

What do the screens show for `O=C(OCC(=O)c1c[nH]c2ccccc12)c1cc(Br)ccc1O`?
PERK inh: -0.1; Insulin prom up: 0.11; Insulin prom inh: 2.9; Autophagy HCS: inactive; Dynein transport: -0.58

How did CC1(C)Cc2c(sc3ncn4nnnc4c23)CO1 do in these assays?
Insulin prom up: 0.25

Results for Cc1cc(NCCN2CCOCC2)n2nc(C)c(-c3ccc(Cl)cc3)c2n1 ?
PERK inh: -1.1; Insulin prom up: 0.79; Insulin prom inh: 53.3; Autophagy HCS: active; Dynein transport: 1.51

Results for O=C(OCC(=O)N1CCCC1)c1ccccc1OCc1ccccc1 ?
PERK inh: -1.7; Insulin prom inh: -58.3; Autophagy HCS: inactive; Dynein transport: 1.8

How did CC1(C)c2ccccc2N2CC(=O)NC21/C=C/c1ccco1 (stereo not given) do in these assays?
PERK inh: 2.0; Insulin prom up: 3.29*; Insulin prom inh: 0.0; Autophagy HCS: inactive; Dynein transport: -0.0225

What do the screens show for `N#CC(c1ccc(Cl)cc1)c1ccc2c(C(F)(F)F)cc(C(F)(F)F)nc2n1` (stereo not given)?
PERK inh: -0.3; Insulin prom inh: -40.6; Autophagy HCS: active; Dynein transport: 1.94

How did COCCn1c(Cc2ccccc2)nnc1SCc1ccc([N+](=O)[O-])cc1 do in these assays?
PERK inh: -0.8; Insulin prom up: -0.92; Insulin prom inh: 2.7; Autophagy HCS: inactive; Dynein transport: -0.0937

Results for Cc1cc(-c2ccccc2)c2c3c(c(-c4ccccc4)n2n1)c(=O)n(C)c(=O)n3C ?
PERK inh: 0.8; Insulin prom up: 0.19; Insulin prom inh: -50.0; Autophagy HCS: active; Dynein transport: 0.324

What do the screens show for `COCCCN=C1NN=C(c2cc(C)n(Cc3ccccc3Cl)c2C)CS1`?
PERK inh: -0.4; Insulin prom up: -0.65; Insulin prom inh: -45.5; Autophagy HCS: active; Dynein transport: 0.1

How did N#CC1(c2ccccc2)CCCN1C(=O)c1ccc(Br)o1 (stereo not given) do in these assays?
PERK inh: -1.2; Insulin prom up: 0.36; Insulin prom inh: 18.2; Autophagy HCS: inactive; Dynein transport: -1.4

What do the screens show for `CCOC(=O)Cc1nnc(NC(=O)CSc2nnc3c4ccccc4n(C)c3n2)s1`?
PERK inh: -0.5; Insulin prom up: 0.12; Autophagy HCS: inactive; Dynein transport: -0.337

Results for Cc1cccc2cc(C(c3nnnn3CC3CCCO3)N3CCCC4(CCCCC4)C3)c(=O)[nH]c12 (stereo not given) ?
PERK inh: -0.9; Insulin prom up: -0.59; Autophagy HCS: active; Dynein transport: 0.047

What do the screens show for `CC(C)N(CCc1ccncc1)C(=S)Nc1cccc(Cl)c1`?
PERK inh: 2.1; Insulin prom up: 0.27; Autophagy HCS: inactive; Dynein transport: 0.659
